Yeast growth tox – yeast growth toxicity, wild-type and mutant, primary screen, cytotoxicity control for eIF2B function restoration project, wild-type and eIF2Bepsilon R284H mutant, A595; 0.3% of 30,000 active; AID 685, 2007; S. cerevisiae wild-type growth, A595 turbidity, 16 h; growth inhibition, % at 25 µM (by protocol);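 active means mutant and wild-type yeast strains alike exhibit over 30% growth inhibition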;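 further: 0% = untreated cell controls and 100% = YPD media blanks without cells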
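System: S. cerevisiae wild-type or eIF2Bepsilon-R284H mutant strain; times: 16 h growth with compound, 30 °C; signal: absorbance at 595 nm (turbidity); measure: growth inhibition (%) versus cell controls and blanks; compound: 25 µM single dose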
Yeast eIF2B – GCN4-lacZ reporter reduction in eIF2B-epsilon mutant yeast, primary screen, S. cerevisiae, eIF2B-epsilon R284H, Beta-Glo luminescence. AID 688, 2007. inhibition, % at 25 µM (by protocol). 0.91% of 27,000 active;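 active means mutant luminescence inhibited past about 50% while wild type luminescence and mutant growth stay under set limits, limit read from the data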
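material = yeast eIF2B-epsilon R284H mutant carrying GCN4–beta-galactosidase fusion | schedule = 16 h growth with compound at 30 °C, 90 min Beta-Glo step | measured by = luminescence and A595 | compound dosing = one concentration, 25 µM, 0.25% DMSO | read-out basis = % inhibition of reporter signal and growth versus controls | buffer or medium = YPD medium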
* hit, by the source's call; . = no result given. Shown are actives, neighbours in structure and some others; about 1% of the full set was active somewhere.

SMILES | Yeast growth tox | Yeast eIF2B
CC(C)CCP(=O)(O)c1ccccc1 | 15.0 | 19.2
Cn1c(O)c(C=NC2C(=O)C3(C)CCC2C3(C)C)c(=O)n(C)c1=O (stereo unspecified) | 6.4 | 19.5
O=c1[nH]c(=O)n(-c2ccccc2Cl)c(O)c1C=NCCN1CCCCC1 | -9.3 | -39.2
CCN1C(=O)c2ccccc2Sc2ccc(C(=O)N3CCC4(CC3)OCCO4)cc21 | -17.5 | 27.0
CCCNC(=O)N1C2CCC1CC(O)(c1cccnc1)C2 (stereo unspecified) | -0.3 | -12.1
CN(C)P(=O)(C(Cl)=C(N1CCCCC1)N1CCCCC1)N(C)C | -2.0 | 58.4*
CN1C(=O)c2ccccc2Sc2ccc(C(=O)N3CCC4(CC3)OCCO4)cc21 | 7.5 | 63.1*
COP(=O)(OC)C1(Nc2ccc(C)cc2)CCCCC1 | 49.2* | 24.1
COCCn1c(-c2ccccc2)cc(C(=O)O)c1C | -7.3 | 50.8*
CCOc1ccc(-c2cc(C(=O)N3CCC4(CC3)OCCO4)c3ccccc3n2)cc1 | -26.2 | 13.9
Cc1nn(C2CCOC(C)(C)C2)c2c1C(c1ccc(OC(C)C)cc1)SCC(=O)N2 (stereo unspecified) | -7.2 | 0.8
CCCn1ncc(C(=O)O)c1C | -16.2 | .
